Assay results of several laboratories.
Compare with care: the assays were run in different laboratories.
Target: Dual specificity mitogen-activated protein kinase kinase 1 (MAP2K1, Homo sapiens, UniProt Q02750)

| SMILES | test | conditions | endpoint | value |
| --- | --- | --- | --- | --- |
| O=C(CSc1nc2nccnc2c(=O)n1CCc1ccccc1)Nc1nccs1 | enzyme activity, inhibitor | 10 µM | inhibition | -2% |
| CNC(=O)c1cc(Oc2ccc(NC(=O)Nc3ccc(Cl)c(C(F)(F)F)c3)cc2)ccn1 | enzyme activity, inhibitor | 10 µM | inhibition | 2% |
| O=C(NCc1ncc(C(F)(F)F)cc1Cl)c1ccc2c(c1)C1(CCS(=O)(=O)CC1)[C@H](C1CC1)N2S(=O)(=O)c1ccc(F)cc1 | cell-free assay, competition with immobilised ligand | 1 µM | remaining binding | 98% |
| Oc1cccc(-c2nc(N3CCOCC3)c3oc4ncccc4c3n2)c1 | enzyme activity, inhibitor | 10 µM | remaining activity | 105% |
| O=C(O)[C@H]1[C@H](Cn2nnc3ccccc3c2=O)CC[C@@H]1C(=O)c1ccc(OCCC2CCOCC2)cc1 | cell-free assay, competition with immobilised ligand | 1 µM | remaining binding | 100% |
| COc1cc(/C=C/C(=O)CC(=O)/C=C/c2ccc(O)c(OC)c2)ccc1O | enzyme activity, inhibitor | 1 µM | activity vs control | 93% |
| Cc1ccc(Nc2nccc(N(C)c3ccc4c(C)n(C)nc4c3)n2)cc1S(N)(=O)=O | enzyme activity, inhibitor | 0.3 µM | inhibition | -5% |
| N#CCCc1ccc2c(c1)-c1[nH]c3ccc([N+](=O)[O-])cc3c1CC(=O)N2 | cell-free assay | 0.5 µM | remaining signal | 97.1% |
| CCN(CC)c1ccc(C2=NNC(=O)CC2C)cc1[N+](=O)[O-] (centres unmarked) | enzyme activity, inhibitor | 10 µM | remaining activity | 126% |
| Cc1sc(C(=O)NC2COC2)cc1-n1cc(NC(=O)Nc2c(F)cccc2Cl)cn1 | enzyme activity, inhibitor | 10 µM | remaining activity | 95.5% |
| Cc1ccc(C(=O)NCc2ccsc2)cc1C#Cc1cn(C(C)C)c2ncnc(N)c12 | enzyme activity, inhibitor | 1 µM | activity vs control | 93% |
| Cn1cnc(Br)c1C1=CN(c2ncnc3[nH]cnc23)CCS1 | enzyme activity, inhibitor, radiometric | 50 nM | inhibition | 17.1% |
| CCCOc1ccc(OC)c(F)c1C(=O)c1ccc(C(=O)N[C@@H]2CNC[C@H]2NC(=O)c2ccc3[nH]ncc3c2)cc1 | enzyme activity, inhibitor | 10 µM | remaining activity | 101% |
| CSc1cccnc1N1CCN(Cc2nc3ccccc3[nH]2)CC1 | cell-free assay, competition with immobilised ligand | 1 µM | remaining binding | 79% |
| CNCc1ccc(-c2cc(-c3nc(-c4ccc(S(=O)(=O)C(C)C)cc4)cnc3N)on2)cc1 | enzyme activity, inhibitor | 0.4 µM | inhibition | 12% |
| CC(C)(C)C(=O)c1sc(NC2CCCCC2)nc1N | enzyme activity, inhibitor | 10 µM | remaining activity | 94% |
| CCCOc1ccc([C@H]2[C@H](C(=O)O)[C@@H](c3ccc4c(c3)OCO4)CN2CC(=O)Nc2c(CC)cccc2CC)cc1 | cell-free assay, competition with immobilised ligand | 1 µM | remaining binding | 66% |
| Nc1nc(Nc2ccc(S(N)(=O)=O)cc2)nn1C(=O)c1c(F)cccc1F | cell-free assay | 0.5 µM | remaining signal | 93.9% |
| Cc1[nH]c(/C=C2\C(=O)Nc3ccc(F)cc32)c(C)c1C(=O)N[C@H]1CCN(C(=O)N(C)C)C1 | enzyme activity, inhibitor | 0.1 µM | remaining activity | 94% |
| C[C@@H]1CN(c2cc(-c3nn(C)c4ccc(OC5(C)CC5)cc34)ncn2)C[C@H](C)O1 | cell-free assay, competition with immobilised ligand | 1 µM | remaining binding | 74% |
